Our source for the Ki and Activity values is ChEMBL document CHEMBL2440010, “Click chemistry based synthesis of dopamine D4 selective receptor ligands for the selection of potential PET tracers” (Bioorg Med Chem Lett, 2013).

The structures appear in SMILES notation. pKi: −log10 of the molar value. Active and inactive are the calls of the source. The rule behind the calls is not given here.

The target of experiment [1] is T1, D(2) dopamine receptor (Homo sapiens, UniProt P14416). Kind of experiment: Displacement of [3H]spiperone from human D2long receptor expressed in CHO cells. The format is cell-based. A digest of the protocol:
(§1)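 Competition binding against [3H]spiperone on cloned human receptors (D2long, D2short, D3, D4.4) stably expressed in CHO cells. Ki values were taken from two to four independent experiments, each run in triplicate.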
In general terms: Displacement assays read how much labelled ligand stays bound in the presence of the test substance.

The nature of experiment [2]: Displacement of [3H]ketanserin from 5-HT2 in pig cerebral cortex. In kind it is tissue-based, Sus scrofa.
The target of the next experiment is T2, D(4) dopamine receptor (Homo sapiens, UniProt P21917).
T2 sequence (P21917 whole entry): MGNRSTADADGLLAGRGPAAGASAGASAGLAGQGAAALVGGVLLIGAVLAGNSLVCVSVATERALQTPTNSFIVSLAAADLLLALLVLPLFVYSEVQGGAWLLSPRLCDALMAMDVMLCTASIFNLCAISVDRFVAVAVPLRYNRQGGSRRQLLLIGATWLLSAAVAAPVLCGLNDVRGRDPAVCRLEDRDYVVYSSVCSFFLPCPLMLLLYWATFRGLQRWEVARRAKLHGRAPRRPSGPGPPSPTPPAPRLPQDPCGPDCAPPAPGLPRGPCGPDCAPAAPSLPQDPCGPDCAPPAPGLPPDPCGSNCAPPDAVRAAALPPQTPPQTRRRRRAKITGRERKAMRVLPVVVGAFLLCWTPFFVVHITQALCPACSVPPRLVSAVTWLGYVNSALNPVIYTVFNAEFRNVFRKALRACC
Kind of experiment: Displacement of [3H]spiperone from human D4.4 receptor expressed in CHO cells. The format is cell-based. A digest of the protocol: as §1

Experiment [3] can be described thus: Displacement of [3H]WAY100635 from 5-HT1A in pig cerebral cortex. In kind it is tissue-based, Sus scrofa. A digest of the protocol:
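Porcine cortical membranes were used with selective radioligands: [3H]WAY100635 for 5-HT1A, [3H]ketanserin for 5-HT2 and [3H]prazosin for α1. Ki values were taken from two to four independent experiments, each run in triplicate.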

The target of experiment [4] is T1, D(2) dopamine receptor. As to the kind of experiment: Displacement of [3H]spiperone from human D2short receptor expressed in CHO cells. In kind it is cell-based. In short, it runs like this: as §1
The target in the next experiment is D(1A) dopamine receptor (Sus scrofa, UniProt P50130). Kind of experiment: Displacement of [3H]SCH23390 from D1 receptor in pig striatal membrane. In kind it is cell membranes, Striatum. In short, it runs like this:
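D1 binding on porcine striatal membrane preparations, displacing the D1-selective antagonist [3H]SCH23390. Ki values were taken from two to four independent experiments, each run in triplicate.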

Another experiment deals with D(3) dopamine receptor (Homo sapiens, UniProt P35462). As to the kind of experiment: Displacement of [3H]spiperone from human D3 receptor expressed in CHO cells. The format is cell-based. A digest of the protocol:
as §1

In experiment [5] the target is T3, D(4) dopamine receptor (Homo sapiens) (UniProt P21917).
T3 sequence (whole entry): T2 sequence (P21917 whole entry)
As to the kind of experiment: Antagonist activity at human D4.4 receptor expressed in CHO10001 cells assessed as [3H]thymidine incorporation preincubated at 63 nM for 20 hrs before [3H]thymidine addition by mitogenesis assay. The format is cell-based. For orientation: Incorporation of labelled thymidine or its analogues reports DNA synthesis.

The target in experiment [6] is T3, D(4) dopamine receptor (Homo sapiens). As to the kind of experiment: Partial agonist activity at human D4.4 receptor expressed in CHO10001 cells assessed as [3H]thymidine incorporation preincubated at 63 nM for 20 hrs before [3H]thymidine addition by mitogenesis assay. In kind it is cell-based.

Sequence of D(1A) dopamine receptor (P50130 whole entry): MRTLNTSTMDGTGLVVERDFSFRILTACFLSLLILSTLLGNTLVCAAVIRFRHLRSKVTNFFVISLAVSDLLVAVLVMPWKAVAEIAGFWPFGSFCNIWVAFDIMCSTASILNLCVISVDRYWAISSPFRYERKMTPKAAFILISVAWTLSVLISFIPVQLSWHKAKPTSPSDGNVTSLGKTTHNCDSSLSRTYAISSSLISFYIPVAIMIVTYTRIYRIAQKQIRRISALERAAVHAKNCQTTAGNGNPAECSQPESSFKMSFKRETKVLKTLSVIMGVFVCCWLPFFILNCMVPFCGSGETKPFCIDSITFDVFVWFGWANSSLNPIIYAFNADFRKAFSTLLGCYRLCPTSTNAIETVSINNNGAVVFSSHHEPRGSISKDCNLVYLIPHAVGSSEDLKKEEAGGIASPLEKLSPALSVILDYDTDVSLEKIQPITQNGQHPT
T1 sequence (P14416 whole entry): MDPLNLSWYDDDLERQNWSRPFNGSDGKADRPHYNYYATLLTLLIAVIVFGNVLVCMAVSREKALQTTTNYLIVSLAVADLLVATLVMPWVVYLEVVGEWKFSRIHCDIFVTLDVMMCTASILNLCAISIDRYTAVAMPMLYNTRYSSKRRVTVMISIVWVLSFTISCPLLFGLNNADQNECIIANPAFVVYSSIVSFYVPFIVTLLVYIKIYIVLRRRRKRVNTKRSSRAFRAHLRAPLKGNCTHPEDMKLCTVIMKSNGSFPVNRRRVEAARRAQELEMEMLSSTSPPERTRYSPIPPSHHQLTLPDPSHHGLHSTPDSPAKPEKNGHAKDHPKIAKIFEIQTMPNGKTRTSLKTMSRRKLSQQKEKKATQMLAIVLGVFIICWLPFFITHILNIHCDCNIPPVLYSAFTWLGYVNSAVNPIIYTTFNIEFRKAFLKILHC
Sequence of D(3) dopamine receptor (P35462 whole entry): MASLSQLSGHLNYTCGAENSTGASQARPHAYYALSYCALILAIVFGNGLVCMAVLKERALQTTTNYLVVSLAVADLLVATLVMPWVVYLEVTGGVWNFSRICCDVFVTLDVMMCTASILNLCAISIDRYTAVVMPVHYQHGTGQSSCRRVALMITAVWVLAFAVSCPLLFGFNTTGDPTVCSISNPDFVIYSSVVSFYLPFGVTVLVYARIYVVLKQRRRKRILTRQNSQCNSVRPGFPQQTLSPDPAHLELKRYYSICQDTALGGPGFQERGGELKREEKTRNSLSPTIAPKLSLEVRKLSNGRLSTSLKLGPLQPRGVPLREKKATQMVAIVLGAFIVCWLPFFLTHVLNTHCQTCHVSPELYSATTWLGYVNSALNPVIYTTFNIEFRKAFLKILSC

As a reminder, the pKi is the negative decadic logarithm of the Ki, by convention in mol/L. Higher therefore signals a low Ki. `COc1ccccc1N1CCN(Cc2cn(-c3ccc(OCCCOCCF)cc3)nn2)CC1`: the pKi on D(2) dopamine receptor [1] was 6.36; in experiment [2] it was 5.05; on D(4) dopamine receptor it was 7.80; in experiment [3], 6.32; on D(2) dopamine receptor [4] it was 6.11; on D(1A) dopamine receptor, 5.44. The pKi at D(3) dopamine receptor is 5.54.

For `COc1ccccc1N1CCN(Cc2cn([C@@H]3O[C@H](CO)[C@@H](O)[C@H](O)[C@H]3F)nn2)CC1`, the pKi was 4.64 at D(2) dopamine receptor [1]; 4.42 in experiment [2]; 6.30 on D(4) dopamine receptor; 4.92 in [3]; 4.38 at D(2) dopamine receptor [4]; 4.27 at D(1A) dopamine receptor. On D(3) dopamine receptor, this compound had a pKi of 4.77.

Turning to `COc1ccccc1N1CCN(Cc2cn(-c3ccc(OCCCF)cc3)nn2)CC1`, the pKi was 6.47 on D(2) dopamine receptor [1]; 8.29 at D(4) dopamine receptor; 6.38 in [3]; 6.28 at D(2) dopamine receptor [4]; 4.42 on D(1A) dopamine receptor; 5.55 on D(3) dopamine receptor. The outcome in [5] was Active.

As to `COc1ccccc1N1CCN(Cc2cn(-c3ccc(OCCF)cc3)nn2)CC1`, the pKi was 5.80 on D(2) dopamine receptor [1]; 5.00 in experiment [2]; 7.85 on D(4) dopamine receptor; 6.38 in experiment [3]; 4.74 at D(2) dopamine receptor [4]; 4.35 on D(1A) dopamine receptor. On D(3) dopamine receptor, this compound had a pKi of 4.77. Further, the Activity in experiment [6] amounted to 27%.

For the compound `COc1ccccc1N1CCN(Cc2cn(CCOCCOCCF)nn2)CC1`, the pKi at D(2) dopamine receptor [1] is 5.11; in [2] it was 4.64; on D(4) dopamine receptor it was 6.82; in experiment [3], 6.06; on D(2) dopamine receptor [4], 5.47; on D(1A) dopamine receptor it was 4.52. Also, the pKi on D(3) dopamine receptor is 5.29.

As for `COc1ccccc1N1CCN(Cc2cn(-c3ccc(OCCOCCOCCF)cc3)nn2)CC1`, the pKi on D(2) dopamine receptor [1] is 5.57; in experiment [2] it was 5.09; at D(4) dopamine receptor it was 7.00; in [3], 6.25; at D(2) dopamine receptor [4], 5.54; on D(1A) dopamine receptor, 4.37. The pKi at D(3) dopamine receptor was 6.70.

Consider `COc1ccccc1N1CCN(Cc2cn(CCOCCOCCOCCF)nn2)CC1`, for which the pKi is 5.08 on D(2) dopamine receptor [1]; 4.74 in experiment [2]; 6.17 at D(4) dopamine receptor; 6.11 in experiment [3]; 5.33 at D(2) dopamine receptor [4]; 4.22 at D(1A) dopamine receptor. Also, on D(3) dopamine receptor, the pKi was 5.12.

Consider `COc1ccccc1N1CCN(Cc2cn([C@@H]3O[C@H](CF)[C@@H](O)[C@H](O)[C@H]3O)nn2)CC1`, for which the pKi at D(2) dopamine receptor [1] was 4.62; at D(4) dopamine receptor, 6.47; in experiment [3], 4.74; on D(2) dopamine receptor [4], 4.29; on D(1A) dopamine receptor, 4.11.

Take `COc1ccccc1N1CCN(Cc2cn(CCOCCF)nn2)CC1`: the pKi at D(2) dopamine receptor [1] is 5.80; in [2] it was 4.57; at D(4) dopamine receptor, 7.64; in [3] it was 6.62; at D(2) dopamine receptor [4] it was 6.12; at D(3) dopamine receptor, 5.77.

On to `COc1ccccc1N1CCN(Cc2cn(-c3ccc(OCCCOC4O[C@H](CO)[C@@H](O)[C@H](O)[C@H]4F)cc3)nn2)CC1` (stereo not given in full), for which the pKi on D(2) dopamine receptor [1] was 5.39; in experiment [2] it was 5.11; on D(4) dopamine receptor, 7.49; in experiment [3], 6.19; at D(2) dopamine receptor [4], 5.82; on D(1A) dopamine receptor, 4.80. Besides, on D(3) dopamine receptor, the pKi was 5.24.

`COc1ccccc1N1CCN(Cc2cn(CCCCCCF)nn2)CC1`: the pKi at D(2) dopamine receptor [1] was 6.34; in [2] it was 5.19; on D(4) dopamine receptor, 7.70; in [3], 7.27; at D(2) dopamine receptor [4], 6.25; at D(1A) dopamine receptor, 4.59. Moreover, the pKi on D(3) dopamine receptor is 6.10.
